Assay results: ChEMBL document CHEMBL4513216, “Probing the Open Global Health Chemical Diversity Library for Multistage-Active Starting Points for Next-Generation Antimalarials” (ACS Infect Dis, 2020)

Assay: Toxicity liver stage against HepG2, at 10uM
Assay type: cell-based
Parameters: test concentration 10 uM, cell line HepG2-A16-CD81EGFP
Details: human, HepG2-A16-CD81EGFP cells; read-out: INHIBITION
Outline: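 Uninfected HepG2-A16-CD81EGFP cells, 3 × 10^3 per well, 1536-well, plated on prespotted compound at 10 μM final, parasite-free screening media added to match infected plates; puromycin 10 μM positive, DMSO 0.5% negative; run in parallel with 48 h PbLuc assay at 37 °C, 5% CO2; viability by CellTiter-Glo luminescence, normalized to controls.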

CC(C)CCC(=O)N1CCN(C(=O)c2ccc(-n3cccn3)cc2)CC1
cytotoxicity at 10 µM: 4.28%

CCOc1nc2cnccc2n(CC(=O)Nc2ccccc2OC)c1=O
cytotoxicity at 10 µM: -15%

Cc1cc(NC(=O)C(C)Cn2cncn2)no1 (stereo unspecified)
cytotoxicity at 10 µM: -5.18%

CCS(=O)(=O)N1C[C@H]2CN(Cc3cccc(C)c3)C(=O)[C@H]2C1
cytotoxicity at 10 µM: 2.9%

COCCN1Cc2ccccc2C2(CCN(C(=O)c3ccno3)CC2)C1
cytotoxicity at 10 µM: 5.58%

O=C(Cc1cccnc1)N1CCC2(CCN(C3CCOC3)CC2)C1 (stereo unspecified)
cytotoxicity at 10 µM: 5.08%

CSc1nc2cc(C)n(CC(=O)Nc3nccs3)c2c(=O)n1CC(C)C
cytotoxicity at 10 µM: -12.6%

CCOC(=O)Cc1cs/c(=N/C(=O)COc2cnc(C)cc2O)[nH]1
cytotoxicity at 10 µM: 4.62%

O=c1ccc(-c2cccs2)nn1CN1CCOCC1
cytotoxicity at 10 µM: 5.68%

CN(C)C(=O)NC[C@H]1OC[C@@H]2CCN(Cc3ccoc3)C[C@@H]21
cytotoxicity at 10 µM: 2.82%

Cn1cccc1CN1CCC2(CCCN(C(=O)Cc3cccnc3)C2)C1 (stereo unspecified)
cytotoxicity at 10 µM: 7.17%

O=C(c1ccsc1)N1CC[C@H]2C[C@@H](c3nnc(C4CC4)o3)O[C@@H]2C1
cytotoxicity at 10 µM: -7.36%

COc1ccc(OC)c(C(C)NC(=O)c2nn(C)c(C)c2Br)c1 (stereo unspecified)
cytotoxicity at 10 µM: 5.38%

CC(=O)N1CCN(C(=O)c2[nH]nnc2Nc2ccccc2F)CC1
cytotoxicity at 10 µM: 2.1%

CS(=O)(=O)N1CCCC(Cc2cncc(-c3ccccc3C(=O)O)n2)C1 (stereo unspecified)
cytotoxicity at 10 µM: -6.41%

Cc1cc(-c2cnn(CCNC(=O)CCn3cccn3)c2C2CC2)on1
cytotoxicity at 10 µM: -4.66%

CCc1nccn1-c1cncc(C2CCCN2Cc2ccccn2)n1 (stereo unspecified)
cytotoxicity at 10 µM: -3.47%

O=C(C1CCCC1)N1CCn2c(nnc2C2CCCNC2)C1 (stereo unspecified)
cytotoxicity at 10 µM: 1.19%

CC(NCCCN1CCCC1=O)c1cc(Br)ccc1O (stereo unspecified)
cytotoxicity at 10 µM: -1.41%

O=C(Cc1c(F)cccc1Cl)NC1CCCCNC1=O (stereo unspecified)
cytotoxicity at 10 µM: 1.91%

Cc1ccc(CN(C)C(=O)CNC(=O)N2CCc3ccccc3C2)o1
cytotoxicity at 10 µM: 5.95%

c1ncn(CC2CCCN(CC3CCCCC3)C2)n1 (stereo unspecified)
cytotoxicity at 10 µM: 4.61%

COc1c(Cl)cccc1NCc1csc(C)n1
cytotoxicity at 10 µM: -10.1%

CC(C)c1noc(CCC(=O)N2CCCC(n3ccnc3)C2)n1 (stereo unspecified)
cytotoxicity at 10 µM: 5.58%

CC(C)c1n[nH]c(C2CN(Cc3ccno3)CCO2)n1 (stereo unspecified)
cytotoxicity at 10 µM: 5.49%

Cc1nc2c(c(C)c1CC(=O)Nc1ccnn1C(C)C)c(=O)[nH]n2C
cytotoxicity at 10 µM: 13%

CC(OCC(F)(F)F)C(=O)N1CCCC1 (stereo unspecified)
cytotoxicity at 10 µM: -14%

Cc1ccc(OCC(=O)NCc2ccco2)nc1
cytotoxicity at 10 µM: -0.224%

CC(C)COC1CCN(C(=O)c2cc3ccccc3c(=O)[nH]2)CC1
cytotoxicity at 10 µM: 9.05%

CCc1nnc2n1CCN(C(=O)c1ccc3[nH]nnc3c1)C2
cytotoxicity at 10 µM: -0.337%

COc1ccccc1C(=O)NCCCN1CCCC1C(=O)N(C)C (stereo unspecified)
cytotoxicity at 10 µM: -2.94%

CCC(CNC(=O)c1nc(=O)[nH][nH]1)Oc1cccc(C(F)(F)F)c1 (stereo unspecified)
cytotoxicity at 10 µM: -6.25%

CCN(CCc1nccs1)C(=O)c1ccco1
cytotoxicity at 10 µM: 15.4%

O=C(c1ccc[nH]1)N1CCCC1c1nc(-c2ccccc2)n[nH]1 (stereo unspecified)
cytotoxicity at 10 µM: 2.57%

Cc1ccc(OCC(O)Cn2ncc3cnn(C)c(=O)c32)cc1 (stereo unspecified)
cytotoxicity at 10 µM: -3.49%

Cc1ccc(C2CSCCN2C(=O)c2cc(C(N)=O)cs2)o1 (stereo unspecified)
cytotoxicity at 10 µM: 5.48%

Cc1csc(CN(C)C(=O)Nc2cc(F)cc(N3CCCC3)c2)n1
cytotoxicity at 10 µM: 8.16%

Cc1cccc(C(C)CNS(=O)(=O)CCCC#N)c1 (stereo unspecified)
cytotoxicity at 10 µM: -2.17%

N#Cc1c(F)cccc1N1CCCC(C(=O)Nc2nccs2)C1 (stereo unspecified)
cytotoxicity at 10 µM: 8.92%

O=C1CC(NS(=O)(=O)N2CCOCC2)CN1Cc1ccccc1 (stereo unspecified)
cytotoxicity at 10 µM: 4.19%

CSC(C)(C)CNC(=O)NCC[S+]([O-])c1ccccc1 (stereo unspecified)
cytotoxicity at 10 µM: 15.5%

CCCN1CCC(N(Cc2ncc(C)o2)C(C)=O)C1 (stereo unspecified)
cytotoxicity at 10 µM: -13.1%

NC(=O)CN1CCCN(C(=O)c2ccn(-c3ccccc3)n2)CC1
cytotoxicity at 10 µM: -1.61%

O=C(Nc1ccnc(OC2CCOC2)c1)c1cc(F)ccc1F (stereo unspecified)
cytotoxicity at 10 µM: 5.87%

O=C(NCCCNC(=O)c1cccc(O)c1)NCc1ccccc1F
cytotoxicity at 10 µM: -6.42%

CC(=O)N1CC[C@H]2OCC[C@@H](C(=O)Nc3cccnc3C)[C@@H]2C1
cytotoxicity at 10 µM: 11.3%

Cc1cccc(NC(=O)N2CCC3(CCC(C(=O)N(C)C)O3)CC2)c1 (stereo unspecified)
cytotoxicity at 10 µM: -107%

CSc1ncc(CN(C)C(C)c2cccnc2)cn1 (stereo unspecified)
cytotoxicity at 10 µM: 2.1%

COCCCn1cnnc1CNC(=O)c1[nH]c2c(C)cc(C)cc2c1C
cytotoxicity at 10 µM: 5.22%

CN(Cc1ccsc1)C(=O)c1ccc(C2CCCO2)s1 (stereo unspecified)
cytotoxicity at 10 µM: 7.9%

CCc1cc(NCCc2cccnc2)n2nc(C)c(C)c2n1
cytotoxicity at 10 µM: 2.12%

Cc1nc(N(C)C)nc(N(C)Cc2cnccn2)c1C
cytotoxicity at 10 µM: 3.4%

CCN1CCCC(C)(C(=O)NCc2nnnn2-c2ccccc2)C1 (stereo unspecified)
cytotoxicity at 10 µM: -17.7%

Cc1cccc(Cc2nc3c([nH]2)CCCNC3=O)c1
cytotoxicity at 10 µM: -12.9%

CCCN1CCC(Cc2noc(-c3[nH]cnc3C)n2)CC1
cytotoxicity at 10 µM: 1.34%

CN1CCN(c2cccc(NC(=O)NCc3csc(N(C)C)n3)c2)C1=O
cytotoxicity at 10 µM: 0.91%

CN1CCN(CCCOc2ccccc2CN2C[C@H]3CC[C@H]2C3)CC1
cytotoxicity at 10 µM: -7.88%

O=C1CC2(CCN(C(=O)c3csc(-c4ccccc4)n3)C2)C(=O)N1 (stereo unspecified)
cytotoxicity at 10 µM: -1.25%

CCC(C(=O)NC1CCCCC1)n1cccc(OC)c1=O (stereo unspecified)
cytotoxicity at 10 µM: -2.23%

Cc1nc(CNC(=O)c2ccc3c(c2)nc(N2CCOCC2)n3C)cs1
cytotoxicity at 10 µM: -1.76%

CCC(C(=O)N(C)C)n1ccc2ncccc2c1=O (stereo unspecified)
cytotoxicity at 10 µM: 3.63%

O=C(c1cnn2cc(CCO)cnc12)N1CCOC(C(F)(F)F)C1 (stereo unspecified)
cytotoxicity at 10 µM: 3.24%

Cc1nc(CN2CCCC(CCNS(C)(=O)=O)C2)c[nH]1 (stereo unspecified)
cytotoxicity at 10 µM: -10.2%

CCn1nc(C(C)C)cc1C(=O)NCCCOC
cytotoxicity at 10 µM: -14.7%

CC[C@@]1(O)CCN(C(=O)c2ccc(SC)cc2)C[C@H]1O
cytotoxicity at 10 µM: -17.5%

CCn1ncnc1C(C)NC(=O)C1CCN(C(C)C)CC1 (stereo unspecified)
cytotoxicity at 10 µM: 18.5%

Cc1nc(C2CCCN(C(=O)CO)C2)cc(N2CCOCC2)n1 (stereo unspecified)
cytotoxicity at 10 µM: -12.9%

Cc1cc(CN2CCN(C(=O)C(C)C)[C@@H]3CS(=O)(=O)C[C@@H]32)ccc1F
cytotoxicity at 10 µM: 3.41%

CNc1cccc(C2CCCN(C(C)=O)C2)n1 (stereo unspecified)
cytotoxicity at 10 µM: -0.962%

Cc1nc(O)c2nnn(C[C@H]3CCCN3C(=O)C(C)(C)C)c2n1
cytotoxicity at 10 µM: 3.25%

N#Cc1cccnc1N1CCC(C2CCCCCN2C(=O)C2CC2)CC1 (stereo unspecified)
cytotoxicity at 10 µM: 1.95%

O=C(CN1CCc2cncnc2C1)NCCOc1ccccc1
cytotoxicity at 10 µM: -6.78%

Cc1ccc(CC(=O)N2CCCC(c3nc(C)cs3)C2)cn1 (stereo unspecified)
cytotoxicity at 10 µM: -8.13%

Cc1cc(NC(=O)CN2CCn3c(nnc3C3CC3)C2)n(C)n1
cytotoxicity at 10 µM: -14%

Cc1ccc(CNC(=O)CN2CCN(CC(O)c3ccco3)CC2)cc1 (stereo unspecified)
cytotoxicity at 10 µM: 2.71%

Cn1cc(C(=O)NC[C@@H]2OC[C@H]3CN(Cc4ccco4)CC[C@H]32)cn1
cytotoxicity at 10 µM: -13.4%

O=C(c1ccncc1F)N1CC[C@@H]2CN(c3ncccn3)CCO[C@@H]2C1
cytotoxicity at 10 µM: -77.2%

CN1CCN(Cc2cnc3n2CCN(Cc2cccnc2)CC3)CC1
cytotoxicity at 10 µM: 6.26%

O=C(c1ccco1)N1CCCC2(CN(Cc3ccc(F)cc3)CCO2)C1 (stereo unspecified)
cytotoxicity at 10 µM: 0.0288%

c1cc(CN2C[C@@H]3OCCN(CC4CCCO4)[C@@H]3C2)ccn1 (stereo partly specified)
cytotoxicity at 10 µM: -80.2%

Cc1cc(N2CCN(C(=O)[C@@H]3C[C@H]4C=C[C@@H]3C4)CC2)cc(C)n1
cytotoxicity at 10 µM: -7.62%
